CSN inh: inhibitors of CSN-mediated cullin deneddylation, primary screen, biochemical, fluorescence polarization, uHTS; COP9 signalosome complex subunit 5 (Homo sapiens), Q92905; Purified CSN, SCF-Nedd8-OG deneddylation; inhibition, % at 12.5 µM; 360,000 compounds, 0.38% hits;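 active = pattern-corrected inhibition above about 35%, with an unprinted fluorescence ratio check between 0.5 and 1.5, limit read from the data, passing the limit was not always enough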
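Assay system: purified human Csn5 enzyme expressed in HEK293T cells; measure: % inhibition; also added: SCFSkp2-Nedd8OG substrate at 10 nM final; technique: fluorescence polarization; times: reaction 90 min, room temperature; medium: Tris buffer pH 7.5, NaCl, DTT, Tween-20, trehalose, ovalbumin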
HNF4A DNA FP: change in binding of human HNF4A to DNA, primary screen, biochemical, fluorescence polarization, FITC-DNA | Hepatocyte nuclear factor 4-alpha (Homo sapiens), P41235 | 1 h | activity change, % at 10 µM | 360,000 compounds, 0.3% hits | AID 1224865, 2016; in the data active = activity change above about 30%, passing the limit was not always enough
Target sequence (P41235 whole entry, looked up): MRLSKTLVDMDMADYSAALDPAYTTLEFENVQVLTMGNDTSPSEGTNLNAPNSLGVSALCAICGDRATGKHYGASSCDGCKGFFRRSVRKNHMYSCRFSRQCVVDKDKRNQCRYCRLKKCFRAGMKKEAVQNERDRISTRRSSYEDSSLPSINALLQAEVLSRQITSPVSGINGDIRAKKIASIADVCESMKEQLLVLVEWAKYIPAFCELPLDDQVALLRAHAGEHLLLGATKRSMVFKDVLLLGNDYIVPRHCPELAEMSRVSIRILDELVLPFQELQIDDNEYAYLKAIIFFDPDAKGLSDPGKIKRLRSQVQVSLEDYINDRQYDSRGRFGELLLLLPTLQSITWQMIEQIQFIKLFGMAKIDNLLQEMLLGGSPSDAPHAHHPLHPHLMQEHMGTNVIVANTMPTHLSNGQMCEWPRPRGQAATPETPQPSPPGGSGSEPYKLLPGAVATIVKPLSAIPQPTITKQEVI
TPT1 inh: Candida albicans TPT1 enzyme inhibitors, primary screen, biochemical, fluorescence polarization. tRNA 2'-phosphotransferase TPT1 (Candida albicans SC5314). 300,000 compounds, 0.81% hits. inhibition, % at 5 µM. recombinant caTPT1, FP RNA substrate dephosphorylation;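 active = inhibition above the mean of all tested compounds plus 3 SD, set per screening campaign, cut at about 24% in these data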
Rpn11 block: Rpn11 (PSMD14) deubiquitinase inhibitors, primary screen, biochemical, fluorescence polarization, uHTS. human 26S proteasome, Ub4-pepOG fluorescence polarization; 20S core pre-blocked with epoxomicin. inhibition, % at 20 µM. 360,000 compounds, 0.59% hits. AID 588493, 2011;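 active = inhibition at 20 µM, scaled to each plate's controls, above about 33%, limit read from the data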
Rpn11 inh conf: Rpn11 (PSMD14) deubiquitinase inhibitors, confirmation, biochemical, fluorescence polarization, single concentration | inhibition, % at 20 µM | purified human 26S proteasome, Ub4-pepOG fluorescence polarization; proteasome pretreated with epoxomicin | 1,900 compounds, 29% hits | AID 602318, 2012 | shares compounds with Rpn11 block
MMP-2 inh: MMP-2 enzyme inhibition, confirmation, counter-screen for RPN11 inhibitor project, biochemical, fluorescence, single concentration | shares compounds with Rpn11 block | recombinant MMP-2, FRET peptide cleavage fluorescence | inhibition, % at 20 µM | 1,900 compounds, 4% hits | AID 602330, 2012;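 also: human MMP-2 activated beforehand with APMA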
Thrombin FP: bovine thrombin protease inhibition, confirmation, counter-screen for Rpn11 inhibitor project, biochemical, fluorescence polarization, single concentration; 1,900 compounds, 13% hits; inhibition, % at 20 µM; shares compounds with Rpn11 block; bovine thrombin cleavage of Ub4-pepOG; AID 602333, 2012;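 active = mean inhibition at least 40% at 20 µM, or signal 3 deviations below plate average, so some actives read negative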
Each line names hits and unclear results; the compound was inactive in the other large screens (follow-up assays come after a bar, where shown). Shown are actives, neighbours in structure and some others; about 1.5% of the full set was active somewhere. Rule as the data show it, unless noted: active = inhibition above about 40%; inactive = the rest.

O=S(=O)(c1ccccc1)N1N=C(c2cccs2)CC1c1ccc(F)cc1 (centres undefined)	none
C[C@@H]1CN([C@H](C)CO)C(=O)c2cc(Br)cnc2O[C@@H]1CN(C)Cc1ccc(-c2ccccc2)cc1	none (no result: TPT1 inh)
CCOC(=O)N1CCN(C(=O)CN(C)S(=O)(=O)c2ccc(OCC)cc2)CC1	none
CCOC1=C/C(=C/c2c(N)n3nc(CC(=O)N4CCCC4)sc3nc2=O)C=CC1=O	Rpn11 block 71 | Rpn11 inh conf inactive | MMP-2 inh inactive | Thrombin FP inactive
O=C(C[C@H]1C[C@H](C(=O)N2CCCCC2)[C@@]2(CCc3ccccc3)c3[nH]c4cc(-c5ccco5)ccc4c3CCN2C1=O)NCCN1CCOCC1	Rpn11 block 43 (no result: TPT1 inh) | Rpn11 inh conf inactive | MMP-2 inh inactive | Thrombin FP inactive
FC(F)Oc1ccc(NC(=S)NNc2ccnc3cc(Cl)ccc23)cc1	Rpn11 block 50 | Rpn11 inh conf 84 | MMP-2 inh inactive | Thrombin FP active
Cc1noc(C)c1S(=O)(=O)N(C)C[C@H]1Oc2ccc(NC(=O)NC(C)C)cc2C(=O)N([C@H](C)CO)C[C@@H]1C	none (no result: TPT1 inh)
CC1=CC(=C2N=C(c3ccccc3)OC2=O)C=C(C)O1	CSN inh 62, Rpn11 block 51 | Rpn11 inh conf 152 | MMP-2 inh inactive | Thrombin FP inactive
Cc1cc(C(=O)COC(=O)c2ccc(NC(=O)CC#N)cc2)c(C)n1CCc1ccc(F)cc1	Rpn11 block 53 (no result: TPT1 inh) | Rpn11 inh conf inactive | MMP-2 inh inactive | Thrombin FP inactive
CCN(C[C@H]1N[C@@](Cc2ccccc2)(C(=O)OC)[C@H]2C(=O)N(Cc3ccccc3)C(=O)[C@@H]12)C(=O)Nc1ccc(C(F)(F)F)cc1	none (no result: TPT1 inh)
Cc1ccc(NC(=O)CN2C(=O)N/C(=C\c3ccco3)C2=O)cc1	Rpn11 block 46 (no result: TPT1 inh) | Rpn11 inh conf inactive | MMP-2 inh inactive | Thrombin FP inactive
N#CNC(=Nc1cccc(F)c1)SCc1ccccc1	Rpn11 block 47 | Rpn11 inh conf inactive | MMP-2 inh inactive | Thrombin FP inactive
O=C1CNC(=O)/C(=C\c2ccccc2)N1	none
CCOC(=O)C1=C(COC(=O)C2CC(=O)N(c3ccc(C)cc3)C2)NC(=O)NC1C (centres undefined)	none
O=C(N/N=C/c1ccc([N+](=O)[O-])o1)c1cc(-c2ccncc2)nc2ccccc12	none
CN1/C(=C/C(=O)c2nc(S(C)(=O)=O)ncc2Cl)C(C)(C)c2ccccc21	Rpn11 block 49 | Rpn11 inh conf inactive | MMP-2 inh inactive | Thrombin FP inactive
NNC(=O)COc1ccc(F)cc1	HNF4A DNA FP 32, Rpn11 block 46 | Rpn11 inh conf inactive | MMP-2 inh inactive | Thrombin FP inactive
CCN(CCNCC(O)COCc1ccc(Cl)cc1)c1cccc(C)c1 (centres undefined)	none
Nc1nc(-c2cc(O)ccc2[N+](=O)[O-])cc(-c2ccccc2)c1[N+](=O)[O-]	Rpn11 block 40 (no result: TPT1 inh) | Rpn11 inh conf 43 | MMP-2 inh inactive | Thrombin FP inactive
Cc1ccccc1NC(=O)Cn1nnc(S(=O)(=O)c2ccc(C(C)(C)C)cc2)c1N	Rpn11 block 55 | Rpn11 inh conf inactive | MMP-2 inh inactive | Thrombin FP inactive
O=C1C2CC3N1CCC31c3ccccc3-n3c1c2ccc3=O (centres undefined)	none (no result: TPT1 inh)
CCOc1cc(-c2cc(-c3ccc(N)cc3)nc(N)c2C#N)ccc1O	none
Cc1cc(SCC(=O)NC2CC2)nc2ccccc12	none (no result: TPT1 inh)
CC(C)=CCC/C(C)=C/CNC(=O)C[C@H]1C[C@H](C(=O)N2CCCCC2)[C@@]2(CCc3ccccc3)c3[nH]c4cc(-c5ccco5)ccc4c3CCN2C1=O	Rpn11 block 47 (no result: TPT1 inh) | Rpn11 inh conf inactive | MMP-2 inh inactive | Thrombin FP inactive
CCOC(=O)c1ccc(-c2ccc3oc(-c4ccsc4)cc(=O)c3c2)cc1F	Rpn11 block 43 (no result: TPT1 inh) | Rpn11 inh conf inactive | MMP-2 inh inactive | Thrombin FP inactive
COc1ccc2c(c1)CCC1C2=NN(/C(C)=C/C(C)=O)C1c1cccc(F)c1 (centres undefined)	HNF4A DNA FP 76, Rpn11 block 80 | Rpn11 inh conf inactive | MMP-2 inh inactive | Thrombin FP inactive
COc1ccc(C(O)c2ncc(-c3ccccc3)[nH]2)c(OC)c1 (centres undefined)	none (no result: TPT1 inh)
O=C1NC(=S)S/C1=C\C=C\c1ccc([N+](=O)[O-])o1	none (not shown: TPT1 inh, Rpn11 block)
Cc1cccc(C(O)C(O)c2cccc(C)n2)n1 (centres undefined)	Rpn11 block 99 (no result: TPT1 inh) | Rpn11 inh conf inactive | MMP-2 inh inactive | Thrombin FP inactive
O=c1[nH]c2cc(Cl)cc([N+](=O)[O-])c2c2ccc(Cl)cc12	none (no result: TPT1 inh)
COCc1cc(NCc2ccc(Cl)cc2)nc(C)n1	none
CCCCC(CC)CNC(=O)C(=O)c1ccccc1NC(C)=O (centres undefined)	Rpn11 block 41 | Rpn11 inh conf inactive | MMP-2 inh inactive | Thrombin FP inactive
CCC(CC)C(=O)c1c[nH]c(C(=O)NCc2cccs2)c1	Rpn11 block 71 | Rpn11 inh conf inactive | MMP-2 inh inactive | Thrombin FP inactive
CCCn1c(N)c(C(=O)CN(C)CC(=O)Nc2cc(C)ccc2C)c(=O)[nH]c1=O	none (no result: TPT1 inh)
Cc1cc(C)c(C(N)=O)c(Nc2ccc(F)cc2)n1	none
Cc1cccc(/N=C/c2c(O)[nH]c3ccccc23)n1	none
O=C(CSc1nc(-c2ccccc2)cs1)NCCN1C(=O)CSC1=O	none
COc1ccccc1OCCNC(=O)C1CC(=O)N(c2ccc3c(c2)OCCO3)C1 (centres undefined)	none
COc1ccc(Cc2c(C3CCCCC3)nc3ccc(Br)cn23)c(C)c1	none (no result: TPT1 inh)
Cc1ccc(C(=O)N=c2sccn2C)cc1S(=O)(=O)N1CCOCC1	HNF4A DNA FP 37, Rpn11 block 68 | Rpn11 inh conf inactive | MMP-2 inh inactive | Thrombin FP inactive
Cc1ccnc2nc(C(=O)Nc3ccc(N4CCOCC4)cc3)nn12	Rpn11 block 133 | Rpn11 inh conf inactive | MMP-2 inh inactive | Thrombin FP inactive
CN1CCN(S(=O)(=O)c2cccc(C(=O)Nc3sc4c(c3C(N)=O)CCCC4)c2)CC1	Rpn11 block 90 | Rpn11 inh conf inactive | MMP-2 inh inactive | Thrombin FP inactive
O=C1/C(=C\c2cccc(O)c2)SC(=S)N1Cc1ccccc1	none

High-throughput results (PubChem BioAssay)
